Key:
CDK12/13 = details: ref Zhang et al., 2016; Gao et al., 2018; cited from earlier work
Jurkat cells = test: Proliferation assay, Cell Titer Glo; format: cell-based, human; details: 72 h, highest concentrations
How it was run: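 Jurkat cells at 2 × 10^4 cells/mL were exposed 72 h to compound at final concentrations from 20μM to 600pM. Viability was read by CellTiter-Glo luminescence, and IC50 was fitted by nonlinear regression. Run in triplicate.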

HAP1 cells [1] = test: Growth rate inhibition; format: cell-based, human; details: for GRmax: HAP1 wild-type, 72 hours
How it was run: (§1)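 HAP1 WT or CDK7-C312S cells were seeded at 500 cells/well, adhered 24 h, then treated with a dilution series for 72 h. Live cells were identified by a dead-cell stain and Hoechst nuclear segmentation and counted at dosing and at 72 h. Counts were normalised to same-plate DMSO controls to give growth rate inhibition (GR) values. Technical duplicates in biological triplicate.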

CDK9/CycT1 = CDK9/CycT1 (Homo sapiens, UniProt P50750); test: Adapta Eu kinase assay, Km ATP; format: biochemical; details: read-out: IC50 CDK9
Chain of CDK9/CycT1 (P50750 whole entry): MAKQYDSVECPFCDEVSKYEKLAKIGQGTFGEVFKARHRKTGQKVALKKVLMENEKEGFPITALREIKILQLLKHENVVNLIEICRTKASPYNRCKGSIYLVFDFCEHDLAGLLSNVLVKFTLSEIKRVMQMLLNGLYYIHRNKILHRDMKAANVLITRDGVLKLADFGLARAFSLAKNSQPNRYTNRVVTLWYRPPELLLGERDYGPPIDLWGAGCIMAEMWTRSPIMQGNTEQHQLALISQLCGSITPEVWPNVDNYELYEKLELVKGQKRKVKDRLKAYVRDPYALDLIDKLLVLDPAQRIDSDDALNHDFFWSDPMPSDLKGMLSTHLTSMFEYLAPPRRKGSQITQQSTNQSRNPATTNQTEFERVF
Chain of CDK9/CycT1 (O60563 whole entry partner): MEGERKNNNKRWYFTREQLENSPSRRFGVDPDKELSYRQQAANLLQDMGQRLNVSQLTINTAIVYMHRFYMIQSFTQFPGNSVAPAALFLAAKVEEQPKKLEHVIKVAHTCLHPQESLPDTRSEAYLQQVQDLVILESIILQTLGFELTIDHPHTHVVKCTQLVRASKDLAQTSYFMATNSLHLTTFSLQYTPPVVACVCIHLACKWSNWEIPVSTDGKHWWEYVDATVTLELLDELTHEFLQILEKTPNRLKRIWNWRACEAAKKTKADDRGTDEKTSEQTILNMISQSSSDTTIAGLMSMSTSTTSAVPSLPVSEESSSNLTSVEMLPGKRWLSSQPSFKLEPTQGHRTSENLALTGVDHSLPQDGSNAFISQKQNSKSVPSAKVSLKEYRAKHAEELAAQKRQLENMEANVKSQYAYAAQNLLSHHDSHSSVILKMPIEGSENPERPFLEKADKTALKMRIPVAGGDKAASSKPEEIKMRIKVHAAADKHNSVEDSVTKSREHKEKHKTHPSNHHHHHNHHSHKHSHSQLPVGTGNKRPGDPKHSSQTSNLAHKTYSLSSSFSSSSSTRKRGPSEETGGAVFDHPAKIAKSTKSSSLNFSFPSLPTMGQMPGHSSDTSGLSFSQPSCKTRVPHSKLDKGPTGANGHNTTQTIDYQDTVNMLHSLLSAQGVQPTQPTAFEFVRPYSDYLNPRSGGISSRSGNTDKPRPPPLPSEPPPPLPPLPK

[2] = system: HAP1 cells expressing CDK7-C312S; test: Cell cycle analysis; format: cell-based, human; details: 72 hours
How it was run: (§2)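 HAP1 WT and CDK7-C312S clones were seeded at 500 cells/well and allowed to adhere 24 h, then given a compound dilution series. Cells were analysed at dosing and after 72 h: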

[3] = system: CDK7-cyclin H-MAT1 trimeric complex; test: Mass spectrometry analysis of covalent labeling of recombinant CAK complex; format: binding; details: recombinant complex incubated 4 hours at 37 °C
How it was run: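 Recombinant CAK complex (CDK7/cyclin H/MNAT1) was incubated with test compound or DMSO for 4 h at 37 °C and resolved by SDS-PAGE, then analysed by nanoLC/MS. Two unlabeled, non-cysteine CDK7 peptides served for normalization. For CE-MS, treated complex was denatured (0.1% Rapigest final), reduced (10 mM DTT), alkylated (22.5 mM iodoacetamide) and trypsin-digested overnight at 37 °C.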

[4] = system: Pol II CTD S2/S5/S7 phosphorylation; test: Western blot of RNA Pol II CTD phosphorylation in HAP1 and Jurkat cells; format: cell-based, human; details: up to 2 uM, combination with 250nM THZ531
How it was run: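 HAP1 WT and CDK7-C312S cells were treated 24 h with compound at the indicated concentrations, alone or with 250nM CDK12/13 inhibitor co-treatment. Lysis was 30 min on ice in RIPA buffer (50mM Tris-HCl, 150 mM NaCl, 1% NP-40, 0.5% deoxycholate, 0.1% SDS, pH 7.4) with protease/phosphatase inhibitors and nuclease. Pol II CTD phospho-serine marks were immunoblotted and detected with infrared-labelled secondary antibodies (1:10,000).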

HAP1 cells [5] = test: Cell cycle analysis; format: cell-based, human; details: HAP1 WT, 72 hours
How it was run: as §2

CDK7-C312S cells = format: cell-based, human; details: 500nM, 24 hr
How it was run: (§3)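 HAP1 WT or CDK7-C312S cells (1×106) were treated 24 h with 500nM or 2μM compound, alone or combined with a 250nM CDK12/13 inhibitor, with DMSO controls. RNA-seq was run in triplicate and genes were called differentially expressed at log2 fold change >1.5. Gene-set overlap between treatments was scored by Jaccard similarity index.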

phospho-CDK1(T161) = test: Western blot of CDK1 T-loop phosphorylation in HAP1 cells; format: cell-based, human; details: for effect on CDK1 T-loop phosphorylation: HAP1 WT, 24 hours, 125 nM to 2 μM YKL-5-124 or 2 μM YKL-5-167
How it was run: (§4)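 HAP1 WT and CDK7-C312S cells were treated 24 h across a concentration range, or with 2μM over a time course. Cells were lysed 30 min on ice in RIPA (50mM Tris-HCl, 150 mM NaCl, 1% NP-40, 0.5% deoxycholate, 0.1% SDS, pH 7.4) with protease/phosphatase inhibitors and nuclease. Blots were probed for phospho-T161 CDK1, phospho-T160 CDK2 and the total proteins, and detected with infrared-labelled secondaries.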

CDK7/Mat1/CycH = CDK7/Mat1/CycH (Homo sapiens, UniProt P50613); test: Adapta Eu fixed time point in vitro kinase assay, Km ATP; format: biochemical
Chain of CDK7/Mat1/CycH (P50613 whole entry): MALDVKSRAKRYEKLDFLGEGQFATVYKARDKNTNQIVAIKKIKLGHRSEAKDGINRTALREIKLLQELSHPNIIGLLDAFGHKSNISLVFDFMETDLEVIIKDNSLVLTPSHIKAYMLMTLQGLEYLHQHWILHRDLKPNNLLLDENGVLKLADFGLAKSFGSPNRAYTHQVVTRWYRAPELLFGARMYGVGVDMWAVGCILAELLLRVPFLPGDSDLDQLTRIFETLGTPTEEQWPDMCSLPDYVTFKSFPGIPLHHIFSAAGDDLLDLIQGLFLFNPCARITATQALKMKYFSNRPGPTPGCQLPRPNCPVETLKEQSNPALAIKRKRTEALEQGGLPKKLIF
Chain of CDK7/Mat1/CycH (P51946 whole entry partner): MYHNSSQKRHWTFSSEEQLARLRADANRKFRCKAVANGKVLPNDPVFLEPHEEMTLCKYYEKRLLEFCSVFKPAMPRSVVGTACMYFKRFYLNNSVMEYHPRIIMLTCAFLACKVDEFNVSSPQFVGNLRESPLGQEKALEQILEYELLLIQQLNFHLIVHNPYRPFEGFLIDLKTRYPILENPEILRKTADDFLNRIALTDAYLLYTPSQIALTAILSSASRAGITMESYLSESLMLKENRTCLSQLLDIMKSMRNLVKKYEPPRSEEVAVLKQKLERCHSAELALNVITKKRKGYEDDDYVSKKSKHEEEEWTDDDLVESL
Chain of CDK7/Mat1/CycH (P51948 whole entry partner): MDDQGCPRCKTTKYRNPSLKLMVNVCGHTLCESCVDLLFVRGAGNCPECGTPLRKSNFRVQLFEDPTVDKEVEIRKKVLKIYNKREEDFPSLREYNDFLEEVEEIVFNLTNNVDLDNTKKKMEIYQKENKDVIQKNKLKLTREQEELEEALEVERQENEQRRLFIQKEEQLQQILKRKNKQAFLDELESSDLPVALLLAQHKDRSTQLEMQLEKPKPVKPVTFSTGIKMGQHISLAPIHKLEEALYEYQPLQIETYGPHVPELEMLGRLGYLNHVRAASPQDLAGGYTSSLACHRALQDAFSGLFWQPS

[6] = system: CDK7-C312S expressing HAP1 cells; test: Growth rate inhibition; format: cell-based, human; details: for GRmax in CDK7-C312S cells: HAP1 CDK7-C312S, 72 hours
How it was run: as §1

CDK7/CycH/Mat1 = CDK7/CycH/Mat1 (Homo sapiens, UniProt P50613); test: Covalent inhibition kinetics, peptide substrate mobility shift assay; format: biochemical
Chain of CDK7/CycH/Mat1 (P50613 whole entry): as the sequence (P50613 whole entry) above
Chain of CDK7/CycH/Mat1 (P51946 whole entry partner): as the sequence (P51946 whole entry partner) above
Chain of CDK7/CycH/Mat1 (P51948 whole entry partner): as the sequence (P51948 whole entry partner) above

CDK7 C312S = format: cell-based, Human
How it was run: (§5)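 HeLa cells stably expressing FLAG-tagged wild-type or C312S CDK7 were treated 6 h with compound or DMSO and lysed. Substrate was 1 μg RPB1 with 25 μM ATP plus 10 μCi 32P-ATP. Read-out was SDS-PAGE and phosphorimaging.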

HAP1 cells [7] = test: LIVE/DEAD dye staining in HAP1 cells; format: cell-based, human; details: HAP1 WT and CDK7-C312S, 72 hours
How it was run: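 HAP1 WT and CDK7-C312S cells were plated at 500 cells/well and allowed to adhere 24 h before a dilution series of test compound. Cells were analysed at time of dosing and after 72 h. After a 1 h EdU pulse they were stained with LIVE/DEAD Far Red (1:2000), then fixed with 3.7% formaldehyde for 30 min. Mean dye intensity within Hoechst nuclear masks classified cells as live or dead. Technical duplicates, biological triplicate.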

CDK13 = details: ATP 1mM, at the concentrations tested
CDK7 [8] = molecular target: CDK7 (Homo sapiens, UniProt P50613); test: Radioactive in vitro kinase assay at 1 mM ATP; format: biochemical; details: read-out: IC50 for CDK7; ATP concentration of 1mM
Chain of CDK7 (Homo sapiens, UniProt P50613) (P50613 2-346): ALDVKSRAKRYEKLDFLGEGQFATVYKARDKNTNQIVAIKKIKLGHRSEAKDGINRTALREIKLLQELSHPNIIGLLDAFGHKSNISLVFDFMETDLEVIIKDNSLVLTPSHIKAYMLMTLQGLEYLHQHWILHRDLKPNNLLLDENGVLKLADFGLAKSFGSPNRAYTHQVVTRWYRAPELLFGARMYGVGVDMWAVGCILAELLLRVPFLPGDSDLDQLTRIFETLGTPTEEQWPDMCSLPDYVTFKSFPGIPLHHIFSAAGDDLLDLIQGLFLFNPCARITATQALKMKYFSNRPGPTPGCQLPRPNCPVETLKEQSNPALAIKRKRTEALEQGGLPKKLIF
Chain of CDK7 (Homo sapiens, UniProt P50613) (P51946 whole entry partner): as the sequence (P51946 whole entry partner) above
Chain of CDK7 (Homo sapiens, UniProt P50613) (P51948 whole entry partner): as the sequence (P51948 whole entry partner) above

cyclin K- CDK12/13 = details: HAP1 cells, 6 hours
CDK2/CycA = CDK2/CycA (Homo sapiens, UniProt P24941); test: Z'LYTE kinase assay, Km ATP; format: biochemical; details: read-out: IC50 CDK2
CDK7-cyclin H [9] = test: Competitive bioTHZ1 pulldown in HAP1 cells; format: cell-based, human; details: for time required for equivalent engagement of CDK7 (>50%): compared with 30 min for YKL-5-124
WT HAP1 cells = test: RNA sequencing, differential expression and Jaccard analysis in HAP1 WT cells; format: cell-based, human; details: WT HAP1, 500nM, 24 hr, log2 fold change >1.5
How it was run: as §3

PARP cleavage = test: Western blot for PARP cleavage; format: cell-based, human; details: HAP1, all conditions up to 2 μM and 48 hours
CDK12 = test: Radioactive in vitro kinase assay at 1 mM ATP; format: biochemical; details: ATP 1mM, at the concentrations tested
CDK7 [10] = test: KiNativ profiling in Jurkat cells; format: cell-based, human; details: 1μM, 6 hours
How it was run: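 Jurkat cells were treated 6 h with 1μM compound or DMSO, then sonicated in 50 mM HEPES pH 7.5, 150 mM NaCl, 0.1% Triton X-100 with phosphatase inhibitors. Cleared lysate was labelled 10 min with 20 μM desthiobiotin-ATP acyl-nucleotide probe, denatured, alkylated and trypsin-digested for 1 h at 37°C. Probe-labelled peptides were captured on streptavidin and quantified by mass spectrometry as probe-binding block versus DMSO.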

CDK7-cyclin H [11] = test: Competitive bioTHZ1 pulldown in Jurkat cells; format: cell-based, human; details: Jurkat cells versus HAP1 cells
CDK2(T160) = test: Western blot of CDK2 T-loop phosphorylation in HAP1 cells; format: cell-based, human; details: HAP1 WT, 24 hours, 125 nM to 2 μM YKL-5-124 or 2 μM YKL-5-167
How it was run: as §4

CDK7 [12] = format: cell-based, Human; details: at 10μM, Hela cells treated 6 hours, wild-type CDK7
How it was run: as §5

In the case of `CN(C)C/C=C/C(=O)Nc1ccc(C(=O)N2CCC[C@@H](Nc3ncc(Cl)c(-c4c[nH]c5ccccc45)n3)C2)cc1` [THZ531], the “times more potent on CDK12/13 than CDK7” value (CDK12/13) is listed as “approximately 20 times”.
For `C=CC(=O)Nc1ccc(C(=O)Nc2n[nH]c3c2CN(C(=O)N[C@H](CN(C)C)c2ccccc2)C3(C)C)cc1` [YKL-5-124, (S)-3-(4-acrylamidobenzamido)-N-(2-(dimethylammo)-1-phenylethyl)-6,6-dimethyl-4,6-dihydropyrrolo[3,4-c]pyrazole-5(1H)-carboxamide], the “maximal inhibition of proliferation (residual, of the original cell count)” value (Jurkat cells) was no more than 20%, the “concentration at which strong anti-proliferative effects begin” value (HAP1 cells [1]; HAP1 and Jurkat cells) was 100 nM and the GRmax (HAP1 cells [1]) was “zero”. The IC50 (CDK9/CycT1) was 3020 nM, the “effect on cell cycle distribution in CDK7-C312S cells” value [2] was “cell cycle distribution was not affected” and the “efficiency of covalent labeling of CDK7” value [3] was “approximately 99%”. For the same molecule, the “effect on phosphorylation of S5 and other Pol II CTD serine residues” value [4] was “no effect”, the “effect on cell cycle distribution” value (HAP1 cells [5]) was “dose-dependent increase in G1 and G2/M phase cells and a corresponding loss of S phase cells” and the “number of differentially expressed genes” value (CDK7-C312S cells) was 583 genes. The “time to inhibition of T-loop phosphorylation” value (phospho-CDK1(T161); HAP1, 2μM) was no more than 12 h, the “effect on CDK1 T-loop phosphorylation” value (phospho-CDK1(T161)) was “inhibited CDK1 T-loop phosphorylation” and the “concentration for reduced CDK1/2 activation” value (phospho-CDK1(T161); HAP1 and Jurkat cells) was “exceeding 1 μM”. For the same molecule, the “selectivity for CDK7 than CDK9 and CDK2” value (CDK7/Mat1/CycH) was 100 fold, the IC50 (CDK7/Mat1/CycH; read-out: IC50 CDK7/Mat1/CycH, fixed time point, Km ATP) was 9.7 nM and the “GR50 fold higher in CDK7-C312S than in wild-type cells” value ([6]; HAP1, 72 hours) was “at least 150 fold”. The “GRmax in CDK7-C312S cells” value [6] was “too high to be estimated accurately”, the Ki (CDK7/CycH/Mat1; 1 mM ATP, 2-step inactivation model) was 1.9 nM and the “covalently modifies CDK7 times faster than THZ1” value (CDK7/CycH/Mat1; ratio of kinact values) was “approximately 11 times”. For the same molecule, the “inhibitory activity in the in vitro kinase assay with C312S mutant” value (CDK7 C312S) was “abolished the inhibitory activity”, the “cell death by LIVE/DEAD dye” value (HAP1 cells [7]) was “substantially reduced in CDK7-C312S cells” and the “inhibition of CDK13” value (CDK13) was “no inhibition”. The IC50 (CDK7 [8]) was 53.5 nM, the “effect on pulldown of cyclin K- CDK12/13” value (cyclin K- CDK12/13) was “no effect” and the IC50 (CDK2/CycA) was 1300 nM. The “reduction of CDK7-cyclin H binding to bioTHZ1” value (CDK7-cyclin H [9]; 100 nM, 30 min) was greater than 50%, the “concentration that blocked pulldown of CDK7-cyclin H” value (CDK7-cyclin H [9]; HAP1 cells, 6 hours) was “about 30 nM” and the “lowest concentration with engagement of CDK7 three hours after washout” value (CDK7-cyclin H [9]; washout after 3-hour treatment) was 125 nM. For the same molecule, the “number of differentially expressed genes” value (WT HAP1 cells) was 1452 genes, the “PARP cleavage / apoptosis” value (PARP cleavage) was “apoptosis was not induced” and the “inhibition of CDK12” value (CDK12) was “no inhibition”. The “CDK7 bound (block of desthiobiotin-ATP probe)” value (CDK7 [10]) was “more than 65%”.
In the case of `CN(C)C/C=C/C(=O)Nc1ccc(C(=O)Nc2cccc(Nc3ncc(Cl)c(-c4c[nH]c5ccccc45)n3)c2)cc1` [THZ1, reference compound], the “maximal inhibition of proliferation” value (Jurkat cells) is reported as “inhibit proliferation to zero”, the GRmax (HAP1 cells [1]) is reported as “negative” and the “GRmax in CDK7-C312S cells” value [6] is reported as “unchanged”. The “cell death by LIVE/DEAD dye” value (HAP1 cells [7]) was “induced substantially more cell death than YKL-5-124”, the “effect on pulldown of cyclin K- CDK12/13” value (cyclin K- CDK12/13) was “bound to both CDK7 and CDK12/13” and the “time required for equivalent engagement of CDK7 (>50%)” value (CDK7-cyclin H [9]; HAP1 cells) was “twice as long”.
For `CCC(=O)Nc1ccc(C(=O)Nc2n[nH]c3c2CN(C(=O)N[C@H](CN(C)C)c2ccccc2)C3(C)C)cc1` [YKL-5-167, (S)-N-(2-(dimethylamino)-1-phenylethyl)-6,6-dimethyl-3-(4-propionamidobenzamido)-4,6-dihydropyrrolo[3,4-c]pyrazole-5(1H)-carboxamide], the “effect on cell cycle distribution” value (HAP1 cells [5]) was “no effect on cell cycle distribution”, the “effect on CDK1 T-loop phosphorylation” value (phospho-CDK1(T161)) was “no detectable effect” and the “fold higher concentrations required to function as a competitor” value (CDK7-cyclin H [11]) was 10 fold. The “time required for equivalent engagement of CDK7 (>50%)” value (CDK7-cyclin H [9]; HAP1 cells) was 6 h, the “fold less effective as a competitor for CDK7-cyclin H” value (CDK7-cyclin H [9]; relative to YKL-5-124) was 100 fold and the “activity as competitor following washout” value (CDK7-cyclin H [9]; washout after 3-hour treatment) was “inactive following washout”. The “effect on CDK2 T-loop phosphorylation” value (CDK2(T160)) was “no detectable effect”, the “inhibition of phosphorylation of RNA polymerase II substrate” value (CDK7 [12]) was “little or no inhibition” and the “CDK7 engagement in KiNativ” value (CDK7 [10]) was “only weakly engaged”.

From article PMC6588464 (Cell chemical biology, 2019)
